Assay results: ChEMBL document CHEMBL4689842, “EUbOPEN Chemogenomics Library wave 1” (2021)

Tested on: HEK-293T
Experiment: Multiplex assay against HEK293T;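 as to Population Tubulin-Different-Phenotype (%): share of the cells with healthy nuclei that show this phenotype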
Type: toxicity, cell-based
Settings: human
In short: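 Compound was added to live cells that had been stained at seeding with Hoechst33342, BioTracker Green Microtubule Cytoskeleton Dye, MitoTracker Red and Annexin V Alexa Fluor 680, and imaging followed on a CQ1 microscope at 37°C and 5% CO2. CellPathfinder machine-learning gating divided cells into Hoechst high-intensity objects or normal cells, normal cells into healthy, pyknosed or fragmented nuclei, and pyknosed cells into mitotic or apoptotic. Tubulin, mitochondrial-mass and membrane-permeability phenotypes are per cents of healthy-nucleus cells.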

[1] = 12 h, 1 µM, compound concentration 1 uM, replicate 1
[2] = 12 h, 1 µM, compound concentration 1 uM, replicate 2
[3] = 12 h, 10 µM, compound concentration 10 uM, replicate 1
[4] = 12 h, 10 µM, compound concentration 10 uM, replicate 2
[5] = 24 h, 1 µM, compound concentration 1 uM, replicate 1
[6] = 24 h, 1 µM, compound concentration 1 uM, replicate 2
[7] = 24 h, 10 µM, compound concentration 10 uM, replicate 1
[8] = 24 h, 10 µM, compound concentration 10 uM, replicate 2
[9] = 48 h, 1 µM, compound concentration 1 uM, replicate 1
[10] = 48 h, 1 µM, compound concentration 1 uM, replicate 2
[11] = 48 h, 10 µM, compound concentration 10 uM, replicate 1
[12] = 48 h, 10 µM, compound concentration 10 uM, replicate 2

For CC(C)[C@H](CO)Nc1nc(Nc2cccc(Cl)c2)c2ncn(C(C)C)c2n1 [PURVALANOLA], the “Population Apoptotic (%)” value [1] was 48%, the “Population Fragmented Nuclei (%)” value [1] was 8% and the “Population Healthy Nuclei (%)” value [1] was 37%. For the same compound, the “Population Hoechst High Intensity Objects (%)” value [1] was 13%, the “Population Membrane Permeable-Phenotype (%)” value [1] was 5% and the “Population Mitochondria Different-Phenotype (%)” value [1] was 85%. The “Population Mitotic Cells (%)” value [1] was 51%, the “Population Normal (%)” value [1] was 86% and the “Population Pyknosed Nuclei (%)” value [1] was 54%. For the same compound, the “Population Tubulin-Different-Phenotype (%)” value [1] was 53%, the “Total Cell Count” value [1] was 256 and the “Population Apoptotic (%)” value [2] was 19%. The “Population Fragmented Nuclei (%)” value [2] was 6%, the “Population Healthy Nuclei (%)” value [2] was 43% and the “Population Hoechst High Intensity Objects (%)” value [2] was 3%. For the same compound, the “Population Membrane Permeable-Phenotype (%)” value [2] was 7%, the “Population Mitochondria Different-Phenotype (%)” value [2] was 33% and the “Population Mitotic Cells (%)” value [2] was 80%. For the same compound, the “Population Normal (%)” value [2] was 96%, the “Population Pyknosed Nuclei (%)” value [2] was 50% and the “Population Tubulin-Different-Phenotype (%)” value [2] was 32%. The “Total Cell Count” value [2] was 201, the “Population Apoptotic (%)” value [3] was 73% and the “Population Fragmented Nuclei (%)” value [3] was 7%. The “Population Healthy Nuclei (%)” value [3] was 27%, the “Population Hoechst High Intensity Objects (%)” value [3] was 12% and the “Population Membrane Permeable-Phenotype (%)” value [3] was 2%. The “Population Mitochondria Different-Phenotype (%)” value [3] was 97%, the “Population Mitotic Cells (%)” value [3] was 26% and the “Population Normal (%)” value [3] was 87%. The “Population Pyknosed Nuclei (%)” value [3] was 64%, the “Population Tubulin-Different-Phenotype (%)” value [3] was 98% and the “Total Cell Count” value [3] was 324. The “Population Apoptotic (%)” value [4] was 53%, the “Population Fragmented Nuclei (%)” value [4] was 6% and the “Population Healthy Nuclei (%)” value [4] was 18%. The “Population Hoechst High Intensity Objects (%)” value [4] was 7%, the “Population Membrane Permeable-Phenotype (%)” value [4] was 5% and the “Population Mitochondria Different-Phenotype (%)” value [4] was 82%. The “Population Mitotic Cells (%)” value [4] was 46%, the “Population Normal (%)” value [4] was 92% and the “Population Pyknosed Nuclei (%)” value [4] was 75%. The “Population Tubulin-Different-Phenotype (%)” value [4] was 97%, the “Total Cell Count” value [4] was 198 and the “Population Apoptotic (%)” value [5] was 42%. For the same compound, the “Population Fragmented Nuclei (%)” value [5] was 14%, the “Population Healthy Nuclei (%)” value [5] was 36% and the “Population Hoechst High Intensity Objects (%)” value [5] was 11%. For the same compound, the “Population Membrane Permeable-Phenotype (%)” value [5] was 4%, the “Population Mitochondria Different-Phenotype (%)” value [5] was 75% and the “Population Mitotic Cells (%)” value [5] was 57%. For the same compound, the “Population Normal (%)” value [5] was 88%, the “Population Pyknosed Nuclei (%)” value [5] was 49% and the “Population Tubulin-Different-Phenotype (%)” value [5] was 53%. The “Total Cell Count” value [5] was 295, the “Population Apoptotic (%)” value [6] was 14% and the “Population Fragmented Nuclei (%)” value [6] was 4%. For the same compound, the “Population Healthy Nuclei (%)” value [6] was 63%, the “Population Hoechst High Intensity Objects (%)” value [6] was 3% and the “Population Membrane Permeable-Phenotype (%)” value [6] was 3%. The “Population Mitochondria Different-Phenotype (%)” value [6] was 26%, the “Population Mitotic Cells (%)” value [6] was 85% and the “Population Normal (%)” value [6] was 96%. The “Population Pyknosed Nuclei (%)” value [6] was 31%, the “Population Tubulin-Different-Phenotype (%)” value [6] was 36% and the “Total Cell Count” value [6] was 244. For the same compound, the “Population Apoptotic (%)” value [7] was 75%, the “Population Fragmented Nuclei (%)” value [7] was 6% and the “Population Healthy Nuclei (%)” value [7] was 31%. The “Population Hoechst High Intensity Objects (%)” value [7] was 12%, the “Population Membrane Permeable-Phenotype (%)” value [7] was 2% and the “Population Mitochondria Different-Phenotype (%)” value [7] was 98%. For the same compound, the “Population Mitotic Cells (%)” value [7] was 24%, the “Population Normal (%)” value [7] was 87% and the “Population Pyknosed Nuclei (%)” value [7] was 61%. The “Population Tubulin-Different-Phenotype (%)” value [7] was 96%, the “Total Cell Count” value [7] was 375 and the “Population Apoptotic (%)” value [8] was 69%. For the same compound, the “Population Fragmented Nuclei (%)” value [8] was 4%, the “Population Healthy Nuclei (%)” value [8] was 19% and the “Population Hoechst High Intensity Objects (%)” value [8] was 9%. The “Population Membrane Permeable-Phenotype (%)” value [8] was 5%, the “Population Mitochondria Different-Phenotype (%)” value [8] was 94% and the “Population Mitotic Cells (%)” value [8] was 30%. The “Population Normal (%)” value [8] was 90%, the “Population Pyknosed Nuclei (%)” value [8] was 75% and the “Population Tubulin-Different-Phenotype (%)” value [8] was 97%. The “Total Cell Count” value [8] was 200, the “Population Apoptotic (%)” value [9] was 49% and the “Population Fragmented Nuclei (%)” value [9] was 18%. The “Population Healthy Nuclei (%)” value [9] was 42%, the “Population Hoechst High Intensity Objects (%)” value [9] was 13% and the “Population Membrane Permeable-Phenotype (%)” value [9] was 3%. For the same compound, the “Population Mitochondria Different-Phenotype (%)” value [9] was 46%, the “Population Mitotic Cells (%)” value [9] was 50% and the “Population Normal (%)” value [9] was 86%. The “Population Pyknosed Nuclei (%)” value [9] was 40%, the “Population Tubulin-Different-Phenotype (%)” value [9] was 38% and the “Total Cell Count” value [9] was 347. For the same compound, the “Population Apoptotic (%)” value [10] was 13%, the “Population Fragmented Nuclei (%)” value [10] was 7% and the “Population Healthy Nuclei (%)” value [10] was 77%. For the same compound, the “Population Hoechst High Intensity Objects (%)” value [10] was 4%, the “Population Mitochondria Different-Phenotype (%)” value [10] was 12% and the “Population Mitotic Cells (%)” value [10] was 86%. The “Population Normal (%)” value [10] was 95%, the “Population Pyknosed Nuclei (%)” value [10] was 15% and the “Population Tubulin-Different-Phenotype (%)” value [10] was 26%. The “Total Cell Count” value [10] was 414, the “Population Apoptotic (%)” value [11] was 85% and the “Population Fragmented Nuclei (%)” value [11] was 8%. The “Population Healthy Nuclei (%)” value [11] was 50%, the “Population Hoechst High Intensity Objects (%)” value [11] was 12% and the “Population Mitochondria Different-Phenotype (%)” value [11] was 99%. The “Population Mitotic Cells (%)” value [11] was 14%, the “Population Normal (%)” value [11] was 87% and the “Population Pyknosed Nuclei (%)” value [11] was 41%. For the same compound, the “Population Tubulin-Different-Phenotype (%)” value [11] was 99%, the “Total Cell Count” value [11] was 366 and the “Population Apoptotic (%)” value [12] was 89%. The “Population Fragmented Nuclei (%)” value [12] was 6%, the “Population Healthy Nuclei (%)” value [12] was 38% and the “Population Hoechst High Intensity Objects (%)” value [12] was 5%. For the same compound, the “Population Membrane Permeable-Phenotype (%)” value [12] was 2%, the “Population Mitochondria Different-Phenotype (%)” value [12] was 94% and the “Population Mitotic Cells (%)” value [12] was 10%. For the same compound, the “Population Normal (%)” value [12] was 94%, the “Population Pyknosed Nuclei (%)” value [12] was 55% and the “Population Tubulin-Different-Phenotype (%)” value [12] was 94%. For the same compound, the “Total Cell Count” value [12] was 190.
